For one assay, the system named is HepG2. As to the kind of experiment: Cytotoxicity against human HepG2 cells after 3 days by MTT assay. It is filed as functional, cell-based. The conditions noted are these: HepG2, 72 h. In short, it runs like this: (§1)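 Freshly trypsinized cells were seeded at 5000-10 000 per well, with compounds added from a DMSO-diluted stock. After 3 days of culture, attached cells were incubated with MTT (0.5 mg/mL) for 1 h and then solubilized in DMSO. Absorbance was read at 550 nm.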
(Tetrazolium dyes change colour on reduction, which living cells bring about.)

The next assay deals with MCF7. In words: Cytotoxicity against human MCF7 cells after 3 days by MTT assay. It is filed as functional, cell-based. The conditions noted are these: MCF7, 72 h. The method in brief: (§2)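 Freshly trypsinized cells were seeded at 5000-10 000 per well, with compounds added from a DMSO-diluted stock. After 3 days of culture, attached cells were incubated with MTT (0.5 mg/mL) for 1 h and then solubilized in DMSO. Absorbance was read at 550 nm. IC50 is the concentration that reduced cell growth by 50%.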

The subject of a further assay is A549. As to the kind of experiment: Cytotoxicity against human A549 cells after 3 days by MTT assay. It is filed as functional, cell-based. The conditions noted are these: A549, 72 h. In short, it runs like this:
as §1

A short description of assay [1]: Cytotoxicity against human Hep3B cells after 3 days by MTT assay. Format: functional, cell-based, Hep 3B2. The note with it: 72 h. The method in brief:
as §2

A further assay concerns MDA-MB-231. In words: Cytotoxicity against human MDA-MB-231 cells after 3 days by MTT assay. It is filed as functional, cell-based. The conditions noted are these: MDA-MB-231, 72 h. The method in brief:
as §2

In brackets after ≈: the same amount, converted by molar mass. Residues, ends and D or L forms follow the SMILES beside them.

For the molecule `CC[C@H](C)[C@@H]1NC(=O)[C@@H]2CCCN2C(=O)[C@@H]2CCCN2C(=O)[C@H](CC(C)C)NC(=O)[C@H](CO)NC(=O)CNC(=O)[C@H](Cc2ccccc2)NC1=O` (cyclo(FGSLPPI)), the IC50 (in the assay on HepG2; with MCF7; in the assay on A549; in assay [1]; in the assay with MDA-MB-231) was above 20 µg/mL throughout.

As for `COc1cccc2c1C(=O)c1c(O)c3c(c(O)c1C2=O)C[C@@](O)(C(=O)CO)C[C@@H]3O[C@H]1C[C@H](N)[C@H](O)[C@H](C)O1` [DOXORUBICIN], the figures for the IC50 (with MCF7; in assay [1]; with MDA-MB-231) were 1.21 µg/mL (≈ 2.23 µM), 0.31 µg/mL (≈ 0.57 µM) and 0.73 µg/mL (≈ 1.34 µM), respectively.

Take `COC(=O)c1ccc(OC)cc1NC(=O)c1ccccc1O` [4-METHOXYDIANTHRAMIDE B]: the IC50 – broadly, the concentration at which inhibition is half-maximal – in the assay with HepG2 was 4.08 µg/mL (≈ 13.5 µM); in the assay with MCF7, above 20 µg/mL; in the assay with A549, above 20 µg/mL; in assay [1], 16 µg/mL (≈ 53.2 µM); with MDA-MB-231 it was above 20 µg/mL.

Regarding `CC[C@H](C)[C@@H]1NC(=O)[C@H](C(C)C)NC(=O)[C@H](Cc2ccc(O)cc2)NC(=O)[C@H](Cc2ccccc2)NC(=O)[C@@H]2CCCN2C(=O)CNC1=O` (cyclo(FYVIGP)), the IC50 in the assay on HepG2 is 17.2 µg/mL (≈ 25.4 µM); with MCF7, above 20 µg/mL; with A549, above 20 µg/mL; in assay [1] it was above 20 µg/mL; in the assay on MDA-MB-231, above 20 µg/mL.

Consider `CC[C@H](C)[C@@H]1NC(=O)[C@@H]2CCCN2C(=O)CNC(=O)[C@H](C(C)C)NC(=O)[C@H](Cc2ccccc2)NC(=O)[C@H](CO)NC1=O` (cyclo(FVGPIS)), for which the IC50 is 2.37 µg/mL (≈ 3.95 µM) in the assay on HepG2; above 20 µg/mL with MCF7; above 20 µg/mL with A549; above 20 µg/mL in assay [1]; above 20 µg/mL in the assay with MDA-MB-231.
